≈ marks a conversion by molar mass, not a printed value.
system: Acinetobacter baumannii; assay: Antibacterial activity against gram-negative Acinetobacter baumannii AB250 by CLSI method; assay type: functional
Outline: (§1)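 Broth microdilution MIC per CLSI in cation-adjusted Mueller Hinton broth, prepared fresh and held at 4 °C. Defibrinated horse blood added where appropriate. Compounds serially diluted in sterile deionized water. Strains from ATCC unless otherwise noted. Runs accepted when comparator antibiotics fell within QC ranges for ATCC quality control strains.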

| SMILES | MIC |
| --- | --- |
| CN(C)[C@@H]1C(O)=C(C(N)=O)C(=O)[C@@]2(O)C(O)=C3C(=O)c4c(O)cc([C@@H]5CCCN5C)c(C(F)(F)F)c4C[C@H]3C[C@@H]12 | 0.25 µg/mL (≈ 0.442 µM) |
| CN(C)[C@@H]1C(O)=C(C(N)=O)C(=O)[C@@]2(O)C(O)=C3C(=O)c4c(O)cc([C@@H]5CCCN5)c(F)c4C[C@H]3C[C@@H]12 | 32 µg/mL (≈ 63.8 µM) |
| COc1c(C2CCCN2)cc(O)c2c1C[C@H]1C[C@H]3[C@H](N(C)C)C(O)=C(C(N)=O)C(=O)[C@@]3(O)C(O)=C1C2=O (stereo partly specified) | > 32 µg/mL |

system: Stenotrophomonas maltophilia; assay: Antibacterial activity against gram-negative Stenotrophomonas maltophilia SM256 by CLSI method; assay type: functional; outline: as §1

| SMILES | MIC |
| --- | --- |
| CN(C)[C@@H]1C(O)=C(C(N)=O)C(=O)[C@@]2(O)C(O)=C3C(=O)c4c(O)cc([C@@H]5CCCN5C)c(C(F)(F)F)c4C[C@H]3C[C@@H]12 | 0.125 µg/mL (≈ 0.221 µM) |
| CN(C)[C@@H]1C(O)=C(C(N)=O)C(=O)[C@@]2(O)C(O)=C3C(=O)c4c(O)cc([C@@H]5CCCN5)c(F)c4C[C@H]3C[C@@H]12 | 8 µg/mL (≈ 16 µM) |
| COc1c(C2CCCN2)cc(O)c2c1C[C@H]1C[C@H]3[C@H](N(C)C)C(O)=C(C(N)=O)C(=O)[C@@]3(O)C(O)=C1C2=O (stereo partly specified) | > 32 µg/mL |

system: Burkholderia cenocepacia; assay: Antibacterial activity against gram-negative Burkholderia cenocepacia BC240 by CLSI method; assay type: functional
Outline: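 Defibrinated horse blood added where appropriate. Compounds serially diluted in sterile deionized water. Strains from ATCC unless otherwise noted. Runs accepted when comparator antibiotics fell within QC ranges for ATCC quality control strains.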

| SMILES | MIC |
| --- | --- |
| CN(C)[C@@H]1C(O)=C(C(N)=O)C(=O)[C@@]2(O)C(O)=C3C(=O)c4c(O)cc([C@@H]5CCCN5C)c(C(F)(F)F)c4C[C@H]3C[C@@H]12 | 4 µg/mL (≈ 7.07 µM) |
| CN(C)[C@@H]1C(O)=C(C(N)=O)C(=O)[C@@]2(O)C(O)=C3C(=O)c4c(O)cc([C@@H]5CCCN5)c(F)c4C[C@H]3C[C@@H]12 | > 32 µg/mL |
| COc1c(C2CCCN2)cc(O)c2c1C[C@H]1C[C@H]3[C@H](N(C)C)C(O)=C(C(N)=O)C(=O)[C@@]3(O)C(O)=C1C2=O (stereo partly specified) | > 32 µg/mL |

system: Enterococcus faecalis; assay: Antibacterial activity against gram-positive Enterococcus faecalis EFs327 harboring tet(M) by CLSI method; assay type: functional
Outline: (§2)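 CLSI broth microdilution MIC in fresh cation-adjusted Mueller Hinton broth, supplemented with defibrinated horse blood where appropriate. Compounds serially diluted in sterile deionized water. Runs accepted when comparator antibiotics against ATCC quality-control strains fell within recommended ranges.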

| SMILES | MIC |
| --- | --- |
| CN(C)[C@@H]1C(O)=C(C(N)=O)C(=O)[C@@]2(O)C(O)=C3C(=O)c4c(O)cc([C@@H]5CCCN5)c(F)c4C[C@H]3C[C@@H]12 | 32 µg/mL (≈ 63.8 µM) |
| COc1c(C2CCCN2)cc(O)c2c1C[C@H]1C[C@H]3[C@H](N(C)C)C(O)=C(C(N)=O)C(=O)[C@@]3(O)C(O)=C1C2=O (stereo partly specified) | 32 µg/mL (≈ 62.3 µM) |

system: Enterococcus faecium; assay: Antibacterial activity against gram-positive Enterococcus faecium EFm404 harboring tet(M) by CLSI method; assay type: functional; outline: as §2

| SMILES | MIC |
| --- | --- |
| CN(C)[C@@H]1C(O)=C(C(N)=O)C(=O)[C@@]2(O)C(O)=C3C(=O)c4c(O)cc([C@@H]5CCCN5)c(F)c4C[C@H]3C[C@@H]12 | 4 µg/mL (≈ 7.98 µM) |
| COc1c(C2CCCN2)cc(O)c2c1C[C@H]1C[C@H]3[C@H](N(C)C)C(O)=C(C(N)=O)C(=O)[C@@]3(O)C(O)=C1C2=O (stereo partly specified) | 16 µg/mL (≈ 31.2 µM) |

system: Klebsiella pneumoniae; assay: Antibacterial activity against gram-negative Klebsiella pneumoniae KP457 harboring blacTX-M-15 extended spectrum beta-lactamase gene by CLSI method; assay type: functional; outline: as §2

| SMILES | MIC |
| --- | --- |
| CN(C)[C@@H]1C(O)=C(C(N)=O)C(=O)[C@@]2(O)C(O)=C3C(=O)c4c(O)cc([C@@H]5CCCN5C)c(C(F)(F)F)c4C[C@H]3C[C@@H]12 | 2 µg/mL (≈ 3.54 µM) |
| CN(C)[C@@H]1C(O)=C(C(N)=O)C(=O)[C@@]2(O)C(O)=C3C(=O)c4c(O)cc([C@@H]5CCCN5)c(F)c4C[C@H]3C[C@@H]12 | 0.5 µg/mL (≈ 0.997 µM) |
| COc1c(C2CCCN2)cc(O)c2c1C[C@H]1C[C@H]3[C@H](N(C)C)C(O)=C(C(N)=O)C(=O)[C@@]3(O)C(O)=C1C2=O (stereo partly specified) | 2 µg/mL (≈ 3.89 µM) |

system: Proteus mirabilis; assay: Antibacterial activity against gram-negative Proteus mirabilis PM385 by CLSI method; assay type: functional; outline: as §1

| SMILES | MIC |
| --- | --- |
| CN(C)[C@@H]1C(O)=C(C(N)=O)C(=O)[C@@]2(O)C(O)=C3C(=O)c4c(O)cc([C@@H]5CCCN5)c(F)c4C[C@H]3C[C@@H]12 | 0.25 µg/mL (≈ 0.498 µM) |
| COc1c(C2CCCN2)cc(O)c2c1C[C@H]1C[C@H]3[C@H](N(C)C)C(O)=C(C(N)=O)C(=O)[C@@]3(O)C(O)=C1C2=O (stereo partly specified) | 4 µg/mL (≈ 7.79 µM) |

system: Pseudomonas aeruginosa; assay: Antibacterial activity against gram-negative Pseudomonas aeruginosa PA555 by CLSI method; assay type: functional; outline: as §1

| SMILES | MIC |
| --- | --- |
| CN(C)[C@@H]1C(O)=C(C(N)=O)C(=O)[C@@]2(O)C(O)=C3C(=O)c4c(O)cc([C@@H]5CCCN5C)c(C(F)(F)F)c4C[C@H]3C[C@@H]12 | 8 µg/mL (≈ 14.1 µM) |
| CN(C)[C@@H]1C(O)=C(C(N)=O)C(=O)[C@@]2(O)C(O)=C3C(=O)c4c(O)cc([C@@H]5CCCN5)c(F)c4C[C@H]3C[C@@H]12 | 8 µg/mL (≈ 16 µM) |
| COc1c(C2CCCN2)cc(O)c2c1C[C@H]1C[C@H]3[C@H](N(C)C)C(O)=C(C(N)=O)C(=O)[C@@]3(O)C(O)=C1C2=O (stereo partly specified) | 32 µg/mL (≈ 62.3 µM) |

system: Enterobacter cloacae; assay: Antibacterial activity against gram-negative Enterobacter cloacae EC1603 harboring tet(A) by CLSI method; assay type: functional; outline: as §2

| SMILES | MIC |
| --- | --- |
| CN(C)[C@@H]1C(O)=C(C(N)=O)C(=O)[C@@]2(O)C(O)=C3C(=O)c4c(O)cc([C@@H]5CCCN5)c(F)c4C[C@H]3C[C@@H]12 | 32 µg/mL (≈ 63.8 µM) |
| COc1c(C2CCCN2)cc(O)c2c1C[C@H]1C[C@H]3[C@H](N(C)C)C(O)=C(C(N)=O)C(=O)[C@@]3(O)C(O)=C1C2=O (stereo partly specified) | > 32 µg/mL |

system: Staphylococcus aureus; assay: Antibacterial activity against gram-positive Staphylococcus aureus SA101 by CLSI method; assay type: functional; outline: as §1

| SMILES | MIC |
| --- | --- |
| CN(C)[C@@H]1C(O)=C(C(N)=O)C(=O)[C@@]2(O)C(O)=C3C(=O)c4c(O)cc([C@@H]5CCCN5C)c(C(F)(F)F)c4C[C@H]3C[C@@H]12 | 0.125 µg/mL (≈ 0.221 µM) |
| CN(C)[C@@H]1C(O)=C(C(N)=O)C(=O)[C@@]2(O)C(O)=C3C(=O)c4c(O)cc([C@@H]5CCCN5)c(F)c4C[C@H]3C[C@@H]12 | 0.5 µg/mL (≈ 0.997 µM) |
| COc1c(C2CCCN2)cc(O)c2c1C[C@H]1C[C@H]3[C@H](N(C)C)C(O)=C(C(N)=O)C(=O)[C@@]3(O)C(O)=C1C2=O (stereo partly specified) | 8 µg/mL (≈ 15.6 µM) |

system: Staphylococcus aureus; assay: Antibacterial activity against gram-positive Staphylococcus aureus SA161 harboring tet(M) by CLSI method; assay type: functional; outline: as §2

| SMILES | MIC |
| --- | --- |
| CN(C)[C@@H]1C(O)=C(C(N)=O)C(=O)[C@@]2(O)C(O)=C3C(=O)c4c(O)cc([C@@H]5CCCN5C)c(C(F)(F)F)c4C[C@H]3C[C@@H]12 | 2 µg/mL (≈ 3.54 µM) |
| CN(C)[C@@H]1C(O)=C(C(N)=O)C(=O)[C@@]2(O)C(O)=C3C(=O)c4c(O)cc([C@@H]5CCCN5)c(F)c4C[C@H]3C[C@@H]12 | > 32 µg/mL |
| COc1c(C2CCCN2)cc(O)c2c1C[C@H]1C[C@H]3[C@H](N(C)C)C(O)=C(C(N)=O)C(=O)[C@@]3(O)C(O)=C1C2=O (stereo partly specified) | > 32 µg/mL |

system: Staphylococcus aureus; assay: Antibacterial activity against gram-positive Staphylococcus aureus SA158 harboring tet(K) by CLSI method; assay type: functional; outline: as §2

| SMILES | MIC |
| --- | --- |
| CN(C)[C@@H]1C(O)=C(C(N)=O)C(=O)[C@@]2(O)C(O)=C3C(=O)c4c(O)cc([C@@H]5CCCN5C)c(C(F)(F)F)c4C[C@H]3C[C@@H]12 | ≤ 0.0156 µg/mL |
| CN(C)[C@@H]1C(O)=C(C(N)=O)C(=O)[C@@]2(O)C(O)=C3C(=O)c4c(O)cc([C@@H]5CCCN5)c(F)c4C[C@H]3C[C@@H]12 | 0.125 µg/mL (≈ 0.249 µM) |
| COc1c(C2CCCN2)cc(O)c2c1C[C@H]1C[C@H]3[C@H](N(C)C)C(O)=C(C(N)=O)C(=O)[C@@]3(O)C(O)=C1C2=O (stereo partly specified) | 2 µg/mL (≈ 3.89 µM) |

system: Streptococcus pneumoniae; assay: Antibacterial activity against gram-positive Streptococcus pneumoniae SP160 harboring tet(M) by CLSI method; assay type: functional; outline: as §2

| SMILES | MIC |
| --- | --- |
| CN(C)[C@@H]1C(O)=C(C(N)=O)C(=O)[C@@]2(O)C(O)=C3C(=O)c4c(O)cc([C@@H]5CCCN5C)c(C(F)(F)F)c4C[C@H]3C[C@@H]12 | ≤ 0.0156 µg/mL |
| CN(C)[C@@H]1C(O)=C(C(N)=O)C(=O)[C@@]2(O)C(O)=C3C(=O)c4c(O)cc([C@@H]5CCCN5)c(F)c4C[C@H]3C[C@@H]12 | 1 µg/mL (≈ 1.99 µM) |
| COc1c(C2CCCN2)cc(O)c2c1C[C@H]1C[C@H]3[C@H](N(C)C)C(O)=C(C(N)=O)C(=O)[C@@]3(O)C(O)=C1C2=O (stereo partly specified) | 4 µg/mL (≈ 7.79 µM) |

system: Escherichia coli; assay: Antibacterial activity against gram-negative Escherichia coli EC107 by CLSI method; assay type: functional; outline: as §1

| SMILES | MIC |
| --- | --- |
| CN(C)[C@@H]1C(O)=C(C(N)=O)C(=O)[C@@]2(O)C(O)=C3C(=O)c4c(O)cc([C@@H]5CCCN5C)c(C(F)(F)F)c4C[C@H]3C[C@@H]12 | 0.0312 µg/mL (≈ 0.0552 µM) |
| CN(C)[C@@H]1C(O)=C(C(N)=O)C(=O)[C@@]2(O)C(O)=C3C(=O)c4c(O)cc([C@@H]5CCCN5)c(F)c4C[C@H]3C[C@@H]12 | 0.125 µg/mL (≈ 0.249 µM) |
| COc1c(C2CCCN2)cc(O)c2c1C[C@H]1C[C@H]3[C@H](N(C)C)C(O)=C(C(N)=O)C(=O)[C@@]3(O)C(O)=C1C2=O (stereo partly specified) | 2 µg/mL (≈ 3.89 µM) |

system: Escherichia coli; assay: Antibacterial activity against gram-negative Escherichia coli EC155 harboring tet(A) by CLSI method; assay type: functional; outline: as §2

| SMILES | MIC |
| --- | --- |
| CN(C)[C@@H]1C(O)=C(C(N)=O)C(=O)[C@@]2(O)C(O)=C3C(=O)c4c(O)cc([C@@H]5CCCN5C)c(C(F)(F)F)c4C[C@H]3C[C@@H]12 | 0.5 µg/mL (≈ 0.884 µM) |
| CN(C)[C@@H]1C(O)=C(C(N)=O)C(=O)[C@@]2(O)C(O)=C3C(=O)c4c(O)cc([C@@H]5CCCN5)c(F)c4C[C@H]3C[C@@H]12 | 16 µg/mL (≈ 31.9 µM) |
| COc1c(C2CCCN2)cc(O)c2c1C[C@H]1C[C@H]3[C@H](N(C)C)C(O)=C(C(N)=O)C(=O)[C@@]3(O)C(O)=C1C2=O (stereo partly specified) | > 32 µg/mL |

— ChEMBL document CHEMBL4007456, “Heterocyclyl Tetracyclines. 1. 7-Trifluoromethyl-8-Pyrrolidinyltetracyclines: Potent, Broad Spectrum Antibacterial Agents with Enhanced Activity against Pseudomonas aeruginosa” (2017)
